Assay results reported in article PMC8906099 (Current Research in Parasitology & Vector-borne Diseases, 2021).
≈ marks a conversion by molar mass, not a printed value. Like-named read-outs stand apart in the source and are kept apart here.

What was measured:
[1] = test system: amastigotes of T. cruzi Sylvio X10/7 strain; test: Trypanocidal activity against intracellular amastigotes in C2C12 cells; assay type: cell-based, Trypanosoma cruzi
Method in brief: (§1)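 Trypomastigotes from C2C12 co-culture (DMEM, 10% FBS, 25 mM HEPES, pH 7.2) were seeded with C2C12 cells at a 1:15 infection rate. Test compound (0.19–100 μM, 2-fold, 0.1% DMSO) was added at the start. After 72 h at 37 °C, 5% CO2, cells were stained with DAPI 2 h and imaged confocally. Amastigote and host nuclei were told apart by size. IC50 came from sigmoid fits of the infection ratio normalised to controls. Mean ± SD, three experiments in triplicate.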

[2] = test system: intracellular amastigotes of T. cruzi CA-I/72 strain; test: Time-course study against intracellular amastigotes; assay type: cell-based; details: Trypanosoma cruzi
Method in brief: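 CA-I/72 trypomastigotes were incubated with C2C12 cells for 48 h to form intracellular amastigotes. Test compound was then added (0.19–100 μM, 2-fold, 0.1% DMSO), with benznidazole and DMSO controls. Incubation ran 8, 12, 24 or 48 h at 37 °C, 5% CO2. Growth inhibition was read by DAPI high-content imaging. IC50 came from sigmoid fits of the normalised infection ratio. Time trend was tested by linear regression and ANOVA.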

[3] = test system: amastigotes of T. cruzi Sylvio X10/4 strain; test: Trypanocidal activity against intracellular amastigotes in C2C12 cells; assay type: cell-based; details: Trypanosoma cruzi, C2C12, 72 h, read-out: IC50 ± SD, amastigotes
Method in brief: as §1

[4] = test system: C2C12 cells infected with intracellular amastigotes of T. cruzi (CA-I/72 strain); test: Time-course cytotoxicity in infected C2C12 cells; assay type: cell-based, murine; details: infected C2C12 vs amastigotes CA-I/72, time-course
Method in brief: (§2)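 This uses the CA-I/72 time-course infection format: a 48 h pre-infection of C2C12 cells, then test compound at 0.19–100 μM for 8, 12, 24 or 48 h, with DAPI imaging. Host viability was the total host cell count divided by the mean count of 0.1% DMSO controls. CC50 came from sigmoid fits. SI = CC50/IC50 against amastigotes at the matching time.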

[5] = Time-course cytotoxicity in infected C2C12 cells; assay type: cell-based, murine; details: mouse
Method in brief: as §2

[6] = test system: trypomastigotes of T. cruzi (Sylvio X10/4 strain); test: Trypanocidal activity against trypomastigotes; assay type: cell-based; details: Trypanosoma cruzi, 72 h, read-out: IC50 ± SD, trypomastigotes
Method in brief: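 Sylvio X10/4 trypomastigotes were taken from amastigote culture supernatant and seeded at 1 × 10^6 per well. Test compound was added at 0.19–100 μM (0.1% DMSO), with benznidazole (0.019–10 μM) and DMSO controls. Incubation was 72 h at 37 °C, 5% CO2. Viability was read with resazurin (40 μM in PBS), fluorescence 530/630 nm. IC50 came from sigmoid dose–response fits.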

[7] = test system: non-infected LLC-MK2 cells; test: Cytotoxicity in non-infected cells; assay type: cell-based, monkey; details: non-infected LLC-MK2 CC50 / IC50 amastigotes CA-I/72 strain, 72 h
Method in brief: (§3)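 LLC-MK2 monkey kidney cells, grown in RPMI with 10% FBS at 37 °C and 5% CO2, were plated and after 24 h exposed to test compound (0.19–100 μM, 2-fold dilutions, 0.1% DMSO) for 72 h at 37 °C. Controls were untreated cells, 0.4% DMSO and 15% Triton. After a PBS wash, MTT (2 mg/ml) was added for 4 h, and absorbance read at 450/620 nm. SI is CC50 divided by the 72 h CA-I/72 intracellular amastigote IC50.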

[8] = Cytotoxicity in non-infected cells; assay type: cell-based, monkey; details: monkey, non-infected LLC-MK2 cells
Method in brief: as §3

[9] = test system: amastigotes of T. cruzi Brazil strain; test: Trypanocidal activity against intracellular amastigotes in C2C12 cells; assay type: cell-based; details: Trypanosoma cruzi, C2C12, 72 h, read-out: IC50 ± SD, amastigotes
Method in brief: as §1

non-infected C2C12 cells = test: Cytotoxicity in non-infected cells; assay type: cell-based, murine; details: non-infected C2C12 CC50 / IC50 amastigotes CA-I/72 strain, 72 h
Method in brief: (§4)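 Non-infected C2C12 cells (5 × 10^4 per well) were plated for 24 h. Test compound (0.19–100 μM, 2-fold, 0.1% DMSO) was then added for 72 h at 37 °C. Controls were untreated, DMSO 0.4% and Triton 15%. After a PBS wash, MTT (2 mg/ml) was added for 4 h, and absorbance was read at 450 nm (reference 620 nm). CC50 came from sigmoid fits. SI = CC50/IC50 against CA-I/72 amastigotes at 72 h.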

[10] = Cytotoxicity in non-infected cells; assay type: cell-based, murine; details: mouse, non-infected C2C12 cells
Method in brief: as §4

[11] = test system: amastigotes of T. cruzi CA-I/72 strain; test: Trypanocidal activity against intracellular amastigotes in C2C12 cells; assay type: cell-based; details: Trypanosoma cruzi, C2C12, 72 h, read-out: IC50 ± SD, amastigotes
Method in brief: as §1

[12] = Cytotoxicity in infected C2C12 cells after 72 h; assay type: cell-based, murine; details: mouse
Method in brief: (§5)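 C2C12 cells were infected with trypomastigotes (1:15) together with test compound (0.19–100 μM, 0.1% DMSO) for 72 h at 37 °C, 5% CO2. Host nuclei were counted by DAPI high-content imaging. Viability was the cell count relative to the DMSO-control mean. CC50 came from sigmoid fits. SI = CC50/IC50 against intracellular amastigotes of the same strain at 72 h.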

female BALB/c mice = test: Acute oral toxicity test in mice; assay type: in vivo; details: for DA/TA (dead animals/total animals) / Mortality / Signs of toxicity: 14 days
Method in brief: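 Six-week-old female BALB/c mice (25–30 g), five per group. Single oral dose of 300 or 1,000 mg/kg test compound in Tween 80/ethanol/water (7:3:90), with a vehicle group. Clinical signs (ataxia, tremor, salivation, ptosis, seizures and others) watched continuously for 1 h, periodically over 24 h, then daily to day 14. Mortality recorded.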

[13] = test system: several Streptococcus species; details: ref Vieira et al., 2018; cited from earlier work
infected C2C12 cells = test: Cytotoxicity in infected C2C12 cells after 72 h; assay type: cell-based, murine; details: 72 h
Method in brief: as §5

[14] = Trypanosoma cruzi, C2C12, 72 h, read-out: IC50 ± SD, amastigotes, Sylvio X10/7 strain, 72 h incubation
[15] = read-out: IC50 over the incubation times evaluated
[16] = C2C12 cells infected with T. cruzi Brazil strain
[17] = C2C12 cells infected with T. cruzi CA-I/72 strain
[18] = C2C12 cells infected with T. cruzi Sylvio X10/4 strain
[19] = C2C12 cells infected with T. cruzi Sylvio X10/7 strain
[20] = infected C2C12, Sylvio X10/7 strain

Compound | IC50 [1, 14] | IC50 ([2]; 8 h, read-out: IC50 ± SD) | IC50 ([2]; 12 h, read-out: IC50 ± SD) | IC50 ([2]; 24 h, read-out: IC50 ± SD) | IC50 ([2]; 48 h, read-out: IC50 ± SD) | IC50 [3] | CC50 at 8 h [5] | CC50 at 12 h [5] | CC50 at 24 h [5] | CC50 at 48 h [5] | IC50 [6] | SI (CC50/IC50) [7] | CC50 at 72 h [8] | IC50 [9] | CC50 at 72 h [10] | IC50 [11] | CC50 at 72 h [12, 16] | CC50 at 72 h [12, 17] | CC50 at 72 h [12, 18] | CC50 at 72 h [12, 19] | other results
O=C(Cn1ccnc1[N+](=O)[O-])NCc1ccccc1 [BZ, benznidazole, reference compound] | 1.19 ± 0.25 µM | > 10 µM | 6.85 ± 1.56 µM | 5.97 ± 1.2 µM | 1.54 ± 0.36 µM | 4.12 ± 1.02 µM | > 10 µM | 3.98 ± 0.31 µM | 3.48 ± 0.7 µM | 0.27 ± 0.07 µM | 1.16 ± 0.04 µM | 82.92 | 168 ± 2.98 µM | 1.28 ± 0.64 µM | 37.9 ± 1.54 µM | 2.02 ± 0.12 µM | > 10 µM | > 10 µM | > 10 µM | > 10 µM | IC50 [2, 15]: 1.54 to 10 µM; SI (CC50/IC50) ([4]; 12 h): 0.58; SI (CC50/IC50) ([4]; 24 h): 0.58; SI (CC50/IC50) ([4]; 48 h): 0.17; SI (CC50/IC50) (non-infected C2C12 cells): 18.73
COc1cc(/C=C/C(=O)CC(=O)/C=C/c2ccc(O)c(OC)c2)ccc1O [CUR, reference compound] | 11.6 ± 4.93 µM | > 100 µM | > 100 µM | 51.6 ± 1.26 µM | 2.25 ± 0.65 µM | 20 ± 2.61 µM | 60.3 ± 1.54 µM | 9.95 ± 1.17 µM | 1.88 ± 0.17 µM | 0.47 ± 0.09 µM | 9.89 ± 0.51 µM |  | 32.5 ± 0.49 µM | 11.2 ± 1.05 µM | 18 ± 0.42 µM | 2.71 ± 0.47 µM | 2.36 ± 1.24 µM | 6.71 ± 0.7 µM | 1.91 ± 0.02 µM | 3.37 ± 1.33 µM | Acute toxicity (general signs of toxicity or mortality) (female BALB/c mice; oral doses 300 and 1,000 mg/kg, 14-day period): no toxic effects; DA/TA (dead animals/total animals) (female BALB/c mice; single oral dose 300 mg/kg): 0/5; Mortality (female BALB/c mice; single oral dose 300 mg/kg): 0%; Signs of toxicity (female BALB/c mice; single oral dose 300 mg/kg): None; DA/TA (dead animals/total animals) (female BALB/c mice; single oral dose 1,000 mg/kg): 0/5; Mortality (female BALB/c mice; single oral dose 1,000 mg/kg): 0%; Signs of toxicity (female BALB/c mice; single oral dose 1,000 mg/kg): None
COc1ccc(/C=C/C(=O)/C=C/c2ccc(OC)cc2)cc1 [DBA 2, (1E,4E)-1,5-bis(4-methoxyphenyl)penta-1,4-dien-3-one] | 0.48 ± 0.02 µM | > 100 µM | > 100 µM | > 100 µM | > 100 µM | 46.6 ± 0.48 µM | 40.7 ± 1.07 µM | 3.03 ± 0.79 µM | 0.33 ± 0.41 µM | 0.02 ± 0.03 µM | 29.8 ± 2.12 µM | 1.79 | 31.4 ± 1.2 µM | 51.6 ± 4.9 µM | 35.5 ± 0.5 µM | 17.5 ± 1.06 µM | 5.15 ± 0.13 µM | 4.3 ± 1.22 µM | 2.54 ± 1.86 µM | 0.9 ± 1.2 µM | MIC [13]: 100 µg/mL (≈ 340 µM); IC50 [2, 15]: > 100 µM; SI (CC50/IC50) (non-infected C2C12 cells): 2.03; SI (CC50/IC50) (infected C2C12 cells; infected C2C12, Brazil strain): 0.10; SI (CC50/IC50) (infected C2C12 cells; infected C2C12, CA-I/72 strain): 0.24; SI (CC50/IC50) (infected C2C12 cells; infected C2C12, Sylvio X10/4 strain): 0.05; SI (CC50/IC50) (infected C2C12 cells; [20]): 1.87
COc1cc(OC)c(/C=C/C(=O)/C=C/c2c(OC)cc(OC)cc2OC)c(OC)c1 [DBA 4, (1E,4E)-1,5-bis-(2,4,6-trimethoxyphenyl)penta-1,4-dien-3-one] | 33.1 µM | > 100 µM | > 100 µM | > 100 µM | 34.5 ± 0.94 µM | > 100 µM | > 100 µM | 60.4 ± 1.11 µM | 2.98 ± 0.24 µM | 0.66 ± 0.29 µM | > 100 µM | ≥ 10 | 50.1 ± 7.92 µM | > 100 µM | 53.7 ± 1.26 µM | 5.01 ± 1.14 µM | 0.09 ± 0.11 µM | 0.6 ± 0.16 µM | 0.11 ± 0.1 µM | 0.37 ± 0.14 µM | IC50 ([1]; read-out: IC50 ± SD, amastigotes, Sylvio X10/7 strain, 72 h incubation): 33.1 ± 2.05 µM; SI (CC50/IC50) ([4]; 48 h): 0.01; SI (CC50/IC50) ([7]; listed as 4): 10.00; SI (CC50/IC50) (non-infected C2C12 cells): > 10; SI (CC50/IC50) (non-infected C2C12 cells; listed as 4): 10.71; SI (CC50/IC50) (infected C2C12 cells; infected C2C12, CA-I/72 strain): 0.12; SI (CC50/IC50) (infected C2C12 cells; [20]): 0.01
